Assay results published in PMC9064050 (RSC Advances, 2019).
Values after ≈ are worked out from the molar mass of the structure shown.

Key:
Escherichia coli = experiment: Kirby–Bauer agar disc diffusion; format: cell-based; conditions: for inhibition%: from zone diameter, eqn (20)
Outline: (§1)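 Kirby–Bauer disc diffusion on Mueller–Hinton agar (pH 7.2, autoclaved 121 °C for 15 min, ~4 mm deep, held 2–8 °C for 24 h). Plates spread with 24 h cultures. 6 mm discs loaded with 20 μL of 100 μM test compound. Bacteria incubated at 37 °C for 48 h; fungi at 22 °C for 7 days. Clear-zone diameter measured by ruler; % inhibition by eqn (20) against 6 mm control.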

[1] = system: Salmonella enteric serovar typhi; experiment: Kirby–Bauer agar disc diffusion; format: cell-based; conditions: for inhibition%: eqn (20)
Outline: as §1

[2] = system: Chromobacterium violaceum; experiment: Kirby–Bauer agar disc diffusion; format: cell-based; conditions: for inhibition%: eqn (20)
Outline: as §1

Pseudomonas aeruginosa = experiment: Kirby–Bauer agar disc diffusion; format: cell-based; conditions: for inhibition%: eqn (20)
Outline: as §1

Shigella flexneri = experiment: Kirby–Bauer agar disc diffusion; format: cell-based; conditions: for inhibition%: eqn (20)
Outline: as §1

Staphylococcus aureus = experiment: Kirby–Bauer agar disc diffusion; format: cell-based; conditions: for inhibition%: eqn (20)
Outline: as §1

Bacillus cereus = experiment: Kirby–Bauer agar disc diffusion; format: cell-based; conditions: for inhibition%: eqn (20)
Outline: as §1

[3] = DPPH radical scavenging assay; conditions: for % Inhibition, DPPH: 240 µM, 517 nm
Outline: (§2)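 Absorbance read at 517 nm (DPPH), 230 nm (hydroxyl), 590 nm (superoxide), 546 nm (nitric oxide) and 700 nm (FRAP). FRAP measures the rise in absorbance from Fe3+→Fe2+ reduction with ferricyanide. IC50 taken from % inhibition vs concentration plots.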

[4] = Hydroxyl radical scavenging assay; conditions: for % Inhibition, hydroxyl radical: 240 µM, 230 nm
Outline: as §2

[5] = Superoxide scavenging assay; conditions: for % Inhibition, superoxide: 240 µM, 590 nm
Outline: as §2

[6] = Nitric oxide scavenging assay; conditions: for % Inhibition, nitric oxide: 240 µM, 546 nm
Outline: as §2

[7] = Ferric reducing antioxidant power; conditions: for % Inhibition, ferric reducing power: 240 µM, 700 nm
Outline: as §2

Aspergillus niger = experiment: Kirby–Bauer agar disc diffusion; format: cell-based; conditions: for inhibition%: eqn (20)
Outline: as §1

Candida albicans = experiment: Kirby–Bauer agar disc diffusion; format: cell-based; conditions: for inhibition%: eqn (20)
Outline: as §1

Mucor indicus = experiment: Kirby–Bauer agar disc diffusion; format: cell-based; conditions: for inhibition%: eqn (20)
Outline: as §1

CT-DNA [8] = experiment: Nuclease activity by gel electrophoresis in presence of H2O2; format: biochemical; conditions: CT-DNA + H2O2, agarose gel
Outline: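 Chemical nuclease assay: CT-DNA with test compound plus H2O2 in Tris–HCl buffer, pH 7.2. Products run on agar gel electrophoresis and imaged under a UV transilluminator. Band migration compared with a DNA + H2O2 control.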

CT-DNA [9] = experiment: DNA binding by electronic absorption titration; conditions: Wolfe–Shimmer method; 298 K, pH 7.2
Outline: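 UV-Vis titration at a fixed complex concentration of 100 μM in 5 mM Tris–HCl/50 mM NaCl, pH 7.2, 25 °C. CT-DNA varied 0–150 μM, with [DNA] expressed in base pairs. Kb (Wolfe–Shimmer) taken as the slope-to-intercept ratio of [DNA]/(εa−εf) vs [DNA].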

[10] = target: bovine serum albumin (BSA) (Bos taurus, UniProt P02769); experiment: BSA binding assay by absorption titration
Sequence of bovine serum albumin (BSA) (P02769 25-607): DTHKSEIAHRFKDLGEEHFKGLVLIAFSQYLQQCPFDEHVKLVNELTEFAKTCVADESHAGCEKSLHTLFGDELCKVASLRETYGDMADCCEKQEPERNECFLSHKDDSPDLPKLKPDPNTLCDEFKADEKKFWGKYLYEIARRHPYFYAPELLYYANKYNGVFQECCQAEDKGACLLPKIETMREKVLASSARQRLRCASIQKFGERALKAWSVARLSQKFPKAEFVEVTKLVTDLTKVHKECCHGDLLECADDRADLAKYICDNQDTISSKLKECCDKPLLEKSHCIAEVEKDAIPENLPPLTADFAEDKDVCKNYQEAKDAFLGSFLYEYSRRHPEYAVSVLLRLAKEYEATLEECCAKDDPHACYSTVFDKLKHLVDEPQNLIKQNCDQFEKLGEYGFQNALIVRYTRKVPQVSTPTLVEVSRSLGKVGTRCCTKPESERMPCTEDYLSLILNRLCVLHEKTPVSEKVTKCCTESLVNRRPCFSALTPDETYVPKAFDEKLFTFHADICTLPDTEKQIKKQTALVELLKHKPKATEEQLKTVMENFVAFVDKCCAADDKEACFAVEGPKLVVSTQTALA

CT-DNA [11] = experiment: DNA thermal denaturation by absorption; format: binding
EB–DNA = experiment: Competitive binding
Outline: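 EB displacement fluorescence titration: CT-DNA 100 μM with EB in 50 mM Tris–HCl/1 mM NaCl buffer (pH 7.2), test compound 0–120 μM. Emission at 610 nm. KSV and Kq from Stern–Volmer (τ0 = 10^−8 s); Kass and n from log(F0−F)/F vs log[Q]; KLB from 1/(F0−F) vs 1/[Q]; KSC and n from Scatchard. Kapp from KEB[EB] = Kapp[compound] at 50% EB-fluorescence loss (KEB = 10^7 M−1, EB 50 μM).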

human lung cancer (A549) = experiment: In vitro anticancer MTT assay; format: cell-based; conditions: 50% cell death following 72 h exposure
Outline: (§3)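 MTT viability: cells seeded at 1 × 10^5 per well and incubated 24 h at 37 °C, 5% CO2. Treated with test compound at 10–100 μg mL−1 (from DMSO). Medium removed, wells PBS-washed, RPMI-1640 plus MTT (5 mg mL−1 solution) added for 4 h at 37 °C. Formazan dissolved in DMSO, read at 570 nm. Triplicate wells; IC50 from % viability; cisplatin as reference.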

liver cancer (HepG2) = experiment: In vitro anticancer MTT assay; format: cell-based, human; conditions: 50% cell death following 72 h exposure
Outline: as §3

breast (MCF-7) = experiment: In vitro anticancer MTT assay; format: cell-based, human; conditions: 50% cell death following 72 h exposure
Outline: as §3

[12] = system: normal human dermal fibroblast (NHDF); experiment: MTT assay on normal cells; format: cell-based; conditions: normal cell line; 50% cell death following 72 h exposure
Outline: as §3

[13] = B = (−)Salmonella enteric serovar typhi
[14] = C = (−)Chromobacterium violaceum

NCC[C@H](O)C(=O)N[C@@H]1C[C@H](N)[C@@H](O[C@H]2O[C@H](CN)[C@@H](O)[C@H](O)[C@H]2O)[C@H](O)[C@H]1O[C@H]1O[C@H](CO)[C@@H](O)[C@H](N)[C@H]1O [Amikacin, amikacin]
inhibition% (Escherichia coli; A = (−) Escherichia coli): 73%
zone of inhibition at 100 µM (Escherichia coli; Escherichia coli, read-out: diameter of clear zone inhibition): 22 mm
inhibition% [1, 13]: 73%
zone of inhibition at 100 µM ([1]; Salmonella, TYPHI, read-out: diameter of clear zone inhibition): 22 mm
inhibition% [2, 14]: 75%
zone of inhibition at 100 µM ([2]; Chromobacterium violaceum, read-out: diameter of clear zone inhibition): 24 mm
inhibition% (Pseudomonas aeruginosa; D = (−)Pseudomonas aeruginosa): 70%
zone of inhibition at 100 µM (Pseudomonas aeruginosa; Pseudomonas aeruginosa, read-out: diameter of clear zone inhibition): 20 mm
inhibition% (Shigella flexneri; E = (−)Shigella flexneri): 70%
zone of inhibition at 100 µM (Shigella flexneri; Shigella flexneri, read-out: diameter of clear zone inhibition): 20 mm
inhibition% (Staphylococcus aureus; F = (+)Staphylococcus aureus): 70%
zone of inhibition at 100 µM (Staphylococcus aureus; Staphylococcus aureus, read-out: diameter of clear zone inhibition): 20 mm
zone of inhibition at 100 µM (Bacillus cereus; Bacillus cereus, read-out: diameter of clear zone inhibition): 20 mm
inhibition% (Bacillus cereus; G = (+)Bacillus cereus): 70%

O=C1O[C@H]([C@@H](O)CO)C(O)=C1O [Ascorbic acid, ascorbic acid]
% Inhibition, DPPH [3]: 82.75%
IC50 ([3]; read-out: IC50, DPPH): 80 µM
% Inhibition, hydroxyl radical [4]: 78.83%
IC50 ([4]; read-out: IC50, hydroxyl radical): 160 µM
% Inhibition, superoxide [5]: 84.85%
IC50 ([5]; read-out: IC50, superoxide): 120 µM
% Inhibition, nitric oxide [6]: 72.73%
IC50 ([6]; read-out: IC50, nitric oxide): 200 µM
% Inhibition, ferric reducing power [7]: 88.67%
IC50 ([7]; read-out: IC50, ferric reducing power): 160 µM

C[C@@H]1[C@H](O)[C@@H](C)/C=C/C=C/C=C/C=C/C=C/C=C/C=C/[C@H](O[C@@H]2O[C@H](C)[C@@H](O)[C@H](N)[C@@H]2O)C[C@@H]2O[C@](O)(C[C@@H](O)C[C@@H](O)[C@H](O)CC[C@@H](O)C[C@@H](O)CC(=O)O[C@H]1C)C[C@H](O)[C@H]2C(=O)O [Amphotericin B, amphotericin B]
zone of inhibition at 100 µM (Aspergillus niger; Aspergillus niger, read-out: diameter of clear zone inhibition): 15 mm
inhibition% (Aspergillus niger; H = Aspergillus niger): 60%
zone of inhibition at 100 µM (Candida albicans; Candida albicans, read-out: diameter of clear zone inhibition): 17 mm
inhibition% (Candida albicans; I = Candida albicans): 65%
inhibition% (Mucor indicus; J = Mucor indicus): 65%
zone of inhibition at 100 µM (Mucor indicus; Mucor indicus, read-out: diameter of clear zone inhibition): 17 mm

Oc1ccc(Br)cc1C=NCCN1CCOCC1 [HL, 2-(-(2-morpholinoethylimino)methyl)-4-bromophenol]
DNA cleavage efficacy (CT-DNA [8]): inactive
Kb, WS method (intrinsic DNA binding constant) (CT-DNA [9]): 10000 M⁻¹
Chromism (%H), hyperchromism ([10]; BSA absorption, pH 7.2, 25 °C): 34.27%
Δλ (nm), bound vs free ([10]; blue-shift of BSA band, pH 7.2, 25 °C): 02 nm
Gibb's free energy change ([10]; from Kapp): -5.595 kcal/mol
Binding constant Kr at 298 K (CT-DNA [11]): 10038 M⁻¹
KLB (Lineweaver–Burk binding constant) (EB–DNA): 1498 M⁻¹
KSV (Stern–Volmer binding constant), Method-I (EB–DNA): 4658 M⁻¹
Kass (association binding constant), Stern–Volmer Method-II (EB–DNA): 1924 M⁻¹
Apparent binding constant Kapp (EB–DNA; KEB[EB] = Kapp[compound], 50% reduction of EB fluorescence): 269932 M⁻¹
KSC (Scatchard binding constant) (EB–DNA; Scatchard analysis): 10942 M⁻¹
% Inhibition, DPPH [3]: 50.64%
% Inhibition, hydroxyl radical [4]: 51.78%
% Inhibition, superoxide [5]: 50.62%
% Inhibition, nitric oxide [6]: 50.20%
% Inhibition, ferric reducing power [7]: 54.29%
diameter of clear zone inhibition (Escherichia coli; A = (−) Escherichia coli, 20 μL of 100 μM per disc, control (DMSO) = 6 mm): 14 mm
inhibition% (Escherichia coli; A = (−) Escherichia coli): 57%
diameter of clear zone inhibition ([1]; B = (−)Salmonella enteric serovar typhi, 20 μL of 100 μM per disc, control 6 mm): 12 mm
inhibition% [1, 13]: 50%
diameter of clear zone inhibition ([2]; C = (−)Chromobacterium violaceum, 20 μL of 100 μM per disc, control 6 mm): 12 mm
inhibition% [2, 14]: 50%
diameter of clear zone inhibition (Pseudomonas aeruginosa; D = (−)Pseudomonas aeruginosa, 20 μL of 100 μM per disc, control 6 mm): 12 mm
inhibition% (Pseudomonas aeruginosa; D = (−)Pseudomonas aeruginosa): 50%
diameter of clear zone inhibition (Shigella flexneri; E = (−)Shigella flexneri, 20 μL of 100 μM per disc, control 6 mm): 17 mm
inhibition% (Shigella flexneri; E = (−)Shigella flexneri): 65%
diameter of clear zone inhibition (Staphylococcus aureus; F = (+)Staphylococcus aureus, 20 μL of 100 μM per disc, control 6 mm): 10 mm
inhibition% (Staphylococcus aureus; F = (+)Staphylococcus aureus): 40%
diameter of clear zone inhibition (Bacillus cereus; G = (+)Bacillus cereus, 20 μL of 100 μM per disc, control 6 mm): 10 mm
inhibition% (Bacillus cereus; G = (+)Bacillus cereus): 40%
diameter of clear zone inhibition (Aspergillus niger; H = Aspergillus niger, 20 μL of 100 μM per disc, control 6 mm): 25 mm
inhibition% (Aspergillus niger; H = Aspergillus niger): 76%
diameter of clear zone inhibition (Candida albicans; I = Candida albicans, 20 μL of 100 μM per disc, control 6 mm): 12 mm
inhibition% (Candida albicans; I = Candida albicans): 50%
diameter of clear zone inhibition (Mucor indicus; J = Mucor indicus, 20 μL of 100 μM per disc, control 6 mm): 17 mm
inhibition% (Mucor indicus; J = Mucor indicus): 65%
IC50 A549 (human lung cancer (A549)): 31.74 µg/mL (≈ 101 µM)
IC50 HepG2 (liver cancer (HepG2)): 27.48 µg/mL (≈ 87.7 µM)
IC50 MCF-7 (breast (MCF-7)): 26.67 µg/mL (≈ 85.2 µM)
IC50 NHDF [12]: 66.72 µg/mL (≈ 213 µM)
